The source made the active and inactive calls. No cut-off for these calls is given here.
Tests used:
[1] = tested on: A-431; experiment: Growth inhibition of human A431 cells at 10 ug/mL after 3 days by MTT assay relative to control; format: functional; conditions: A-431, 72 h, read-out: GI
Procedure, shortened: (§1)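 Lines resuspended in culture medium: L-1210 at 1.5 × 10⁴ cells/well, SW-948 and A-431 at 2.5 × 10⁴ cells/well. Preparations added over […], cisplatin reference at the same concentrations. 3-day incubation, proliferation by MTT; mean OD of quadruplicate wells ±SE, expressed as percentage inhibition.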

[2] = tested on: PBMC; experiment: Inhibition of LPS-induced TNFalpha production in human PBMC at 25 ug/mL after overnight incubation relative to DMSO-treated control; format: functional
Procedure, shortened: (§2)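 Single-donor venous blood diluted 10× in RPMI-1640, 1 mL aliquots, stimulated with LPS (E. coli O111:B4). Compounds added at […]; corresponding DMSO dilutions as controls. Overnight incubation, supernatants frozen at −20 °C, TNF-α measured by biological assay; percentage inhibition versus DMSO control.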

[3] = tested on: L1210; experiment: Growth inhibition of mouse L1210 cells at 10 to 50 ug/mL after 3 days by MTT assay; format: functional, cell-based; procedure, shortened: as §1
[4] = tested on: L1210; experiment: Growth inhibition of mouse L1210 cells at 10 ug/mL after 3 days by MTT assay relative to control; format: functional; conditions: L1210, 72 h, read-out: GI; procedure, shortened: as §1
[5] = tested on: PBMC; experiment: Cytotoxicity against human PBMC cells at 50 ug/mL after 24 hrs by MTT assay relative to DMSO-treated control; format: cell-based
Procedure, shortened: (§3)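 Ficoll-isolated PBMC ([…]) in supplemented RPMI-1640, 2 × 10⁵/well, cultured 24 h with the preparations at the indicated concentrations; compounds dissolved in DMSO (10 mg/mL stock) and diluted in medium.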

[6] = tested on: PBMC; experiment: Inhibition of LPS-induced TNFalpha production in human PBMC at 5 ug/mL after overnight incubation relative to DMSO-treated control; format: functional; procedure, shortened: as §2
[7] = tested on: SW948; experiment: Growth inhibition of human SW948 cells at 10 to 50 ug/mL after 3 days by MTT assay; format: functional, cell-based; procedure, shortened: as §1
[8] = tested on: PBMC; experiment: Antiproliferative activity against PHA-stimulated human PBMC at 50 ug/mL after 4 days by MTT assay relative to DMSO-treated control; format: functional
Procedure, shortened: (§4)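 PBMC from one donor's heparinized blood, Ficoll gradient isolated, in RPMI-1640 with 10% FCS; 2 × 10⁵ cells/well. PHA added at […]; compounds from DMSO stock (10 mg/mL) diluted in medium; matching DMSO dilutions as control. Four-day culture, proliferation read by MTT colorimetry; percentage inhibition versus control.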

[9] = tested on: A-431; experiment: Growth inhibition of human A431 cells at 10 to 50 ug/mL after 3 days by MTT assay; format: functional, cell-based; procedure, shortened: as §1
[10] = tested on: SW948; experiment: Growth inhibition of human SW948 cells at 5 ug/mL after 3 days by MTT assay relative to control; format: functional; conditions: SW948, 72 h, read-out: GI; procedure, shortened: as §1
[11] = tested on: PBMC; experiment: Antiproliferative activity against PHA-stimulated human PBMC at 10 ug/mL after 4 days by MTT assay relative to DMSO-treated control; format: functional; procedure, shortened: as §4
[12] = tested on: SW948; experiment: Growth inhibition of human SW948 cells at 10 ug/mL after 3 days by MTT assay relative to control; format: functional; conditions: SW948, 72 h, read-out: GI; procedure, shortened: as §1
[13] = tested on: PBMC; experiment: Cytotoxicity against human PBMC cells at 10 ug/mL after 24 hrs by MTT assay relative to DMSO-treated control; format: cell-based; procedure, shortened: as §3

O=C(NCCCl)NCCCN1c2ccc(Cl)cc2Sc2cc3ccccc3nc21
inhibition of growth at 10 µg/mL [1]: 91.8% | inhibition at 25 µg/mL [2]: 72.1% | growth inhibition (GI) [3]: Active | inhibition of growth at 10 µg/mL [4]: 91.8% | Activity [5]: 89.5% | inhibition at 5 µg/mL [6]: 9.2% | growth inhibition (GI) [7]: Active | Activity [8]: 100% | growth inhibition (GI) [9]: Active | inhibition of growth at 5 µg/mL [10]: 96% | Activity [11]: 98.6% | inhibition of growth at 10 µg/mL [12]: 91.8% | Activity [13]: 15.9%

CSc1ccc2c(c1)Sc1cc3ccccc3nc1N2CCCCNC(=O)NCCCl
inhibition of growth at 10 µg/mL [1]: 91.8% | inhibition at 25 µg/mL [2]: 47.5% | growth inhibition (GI) [3]: Active | inhibition of growth at 10 µg/mL [4]: 91.8% | Activity [5]: 95.1% | inhibition at 5 µg/mL [6]: 73.3% | growth inhibition (GI) [7]: Active | Activity [8]: 92.7% | growth inhibition (GI) [9]: Active | inhibition of growth at 5 µg/mL [10]: 96% | Activity [11]: 94.8% | inhibition of growth at 10 µg/mL [12]: 91.8% | Activity [13]: 4.2%

CSc1ccc2c(c1)Sc1cc3ccccc3nc1N2CCN1CCCCC1
inhibition at 25 µg/mL [2]: 34.6% | Activity [5]: 91.7% | inhibition at 5 µg/mL [6]: 49.2% | Activity [8]: 92% | Activity [11]: 93.8% | Activity [13]: 18%

CSc1ccc2c(c1)Sc1cc3ccccc3nc1N2CCCCNS(=O)(=O)c1ccc(C)cc1
inhibition at 25 µg/mL [2]: 37.5% | Activity [5]: Non-toxic | inhibition at 5 µg/mL [6]: 70.4% | Activity [8]: -34.7% | Activity [11]: -5% | Activity [13]: Non-toxic

Cc1ccc2c(c1)Sc1cc3ccccc3nc1N2
inhibition at 25 µg/mL [2]: 66.6% | Activity [5]: 15.4% | inhibition at 5 µg/mL [6]: 54.1% | Activity [8]: -6.2% | Activity [11]: -17.9% | Activity [13]: 2.4%

O=C(NCCCl)NCCCCN1c2ccccc2Sc2cc3ccccc3nc21
inhibition at 25 µg/mL [2]: 4.3% | Activity [5]: Non-toxic | inhibition at 5 µg/mL [6]: -1.8% | Activity [8]: 88.7% | Activity [11]: 16.6% | Activity [13]: 7.9%

CSc1ccc2c(c1)Sc1cc3ccccc3nc1N2CCCNS(=O)(=O)c1ccc(C)cc1
inhibition at 25 µg/mL [2]: 20.8% | Activity [5]: Non-toxic | inhibition at 5 µg/mL [6]: 72.1% | Activity [8]: -46.4% | Activity [11]: -5.3% | Activity [13]: Non-toxic

CC(=O)NCCCN1c2ccc(Cl)cc2Sc2cc3ccccc3nc21
inhibition at 25 µg/mL [2]: 60.6% | Activity [5]: Non-toxic | inhibition at 5 µg/mL [6]: 11.4% | Activity [8]: 58.3% | Activity [11]: 50.8% | Activity [13]: Non-toxic

CSc1ccc2c(c1)Sc1cc3ccccc3nc1N2CCCNS(C)(=O)=O
inhibition at 25 µg/mL [2]: 47.5% | Activity [5]: Non-toxic | inhibition at 5 µg/mL [6]: 73.7% | Activity [8]: 65.4% | Activity [11]: 57.3% | Activity [13]: Non-toxic

Brc1ccc2c(c1)Nc1nc3ccccc3cc1S2
inhibition at 25 µg/mL [2]: -25% | Activity [5]: Non-toxic | inhibition at 5 µg/mL [6]: 11.2% | Activity [8]: 20.6% | Activity [11]: 4.3% | Activity [13]: Non-toxic

CN1CCCCC1CCN1c2ccccc2Sc2cc3ccccc3nc21 (stereo not drawn)
inhibition at 25 µg/mL [2]: 62.4% | Activity [5]: 4.5% | inhibition at 5 µg/mL [6]: 49.1% | Activity [8]: 39.8% | Activity [11]: -23.5% | Activity [13]: Non-toxic

CC(=O)NCCCCN1c2ccc(Cl)cc2Sc2cc3ccccc3nc21
inhibition of growth at 10 µg/mL [1]: 91.8% | inhibition at 25 µg/mL [2]: 53.4% | growth inhibition (GI) [3]: Active | inhibition of growth at 10 µg/mL [4]: 91.8% | Activity [5]: Non-toxic | inhibition at 5 µg/mL [6]: 13.2% | growth inhibition (GI) [7]: Active | Activity [8]: 92.6% | growth inhibition (GI) [9]: Active | Activity [11]: 71.2% | inhibition of growth at 10 µg/mL [12]: 91.8% | Activity [13]: Non-toxic

CCOC(=O)NCCCN1c2ccccc2Sc2cc3ccccc3nc21
inhibition at 25 µg/mL [2]: 14.1% | Activity [5]: Non-toxic | inhibition at 5 µg/mL [6]: 7.7% | Activity [8]: 88.4% | Activity [11]: 69.7% | Activity [13]: Non-toxic
